Assays:
[1] = Cytotoxicity against mock-infected human MT4 cells after 96 hrs by MTT assay; assay type: cell-based
In short: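 Exponentially growing MT-4 cells were seeded at 1 × 10^5 cells/mL in RPMI-1640 with 10% FBS and held at 37 °C, 5% CO2 with serial compound dilutions. Viability was read by MTT after 96 h. CC50 from linear regression against untreated controls.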

[2] = system: Human immunodeficiency virus 1; experiment: Antiviral activity against HIV1 infected in human MT4 cells assessed as inhibition of virus-induced cytopathogenicity after 4 days by MTT assay; assay type: functional, organism-based; details: Human immunodeficiency virus 1, MT4, 96 h
In short: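 MT-4 cells (1 × 10^4/well in RPMI) were infected acutely with HIV-1 IIIB, 100 CCID50 (m.o.i. 0.01), with serial dilutions from 100 µM, 1:5. After 4 days at 37 °C, protection from virus-induced cytopathogenicity was read by MTT. EC50 came from linear regression against untreated controls.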

[3] = Cytotoxicity against mock-infected MDBK cells after 48 to 96 hrs by MTT assay; assay type: cell-based, Bos taurus; details: cattle
In short: (§1)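 Mock-infected MDBK (6 × 10^5 cells/mL; MEM-E, 10% horse serum, 1 mM pyruvate) or BHK (1 × 10^6 cells/mL; MEM-E, 10% FBS) cells were incubated at 37 °C, 5% CO2 with serial dilutions from 100 µM, 1:5. Viability by MTT after 48–96 h. CC50 from linear regression against untreated controls.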

[4] = system: Bovine viral diarrhea virus 1; experiment: Antiviral activity against Bovine viral diarrhea virus infected in MDBK cells assessed as inhibition of virus-induced cytopathogenicity after 3 to 4 days by MTT assay; assay type: functional, organism-based; details: Bovine viral diarrhea virus isolates and strains
[5] = Cytotoxicity against mock-infected BHK21 cells after 48 to 96 hrs by MTT assay; assay type: functional; details: Mesocricetus auratus, BHK-21; in short: as §1
[6] = system: Yellow fever virus; experiment: Antiviral activity against Yellow fever virus infected in BHK21 cells assessed as inhibition of virus-induced cytopathogenicity after 3 to 4 days by MTT assay; assay type: functional, organism-based; details: BHK-21
[7] = system: Reovirus sp.; experiment: Antiviral activity against Reovirus type-1 infected in BHK21 cells assessed as inhibition of virus-induced cytopathogenicity after 3 to 4 days by MTT assay; assay type: functional, organism-based; details: BHK-21
[8] = Cytotoxicity against mock-infected african green monkey Vero 76 cells after 48 to 96 hrs by MTT assay; assay type: cell-based; details: chlorocebus sabaeus, mock-infected Vero 76 cells
[9] = system: Coxsackievirus B5; experiment: Antiviral activity against Coxsackievirus B5 infected in african green monkey Vero 76 cells assessed as reduction in plaque number after 3 days by plaque reduction assay; assay type: functional, organism-based; details: Enterovirus B, 72 h
[10] = system: Poliovirus 1; experiment: Antiviral activity against Poliovirus type 1 Sabin strain infected in african green monkey Vero 76 cells assessed as reduction in plaque number after 2 days by plaque reduction assay; assay type: functional, organism-based; details: Enterovirus C, 48 h
[11] = system: Respiratory syncytial virus; experiment: Antiviral activity against Respiratory syncytial virus infected in african green monkey Vero 76 cells assessed as reduction in plaque number after 5 days by plaque reduction assay; assay type: functional, organism-based; details: human respiratory syncytial virus, 120 h
[12] = system: Vesicular stomatitis virus; experiment: Antiviral activity against Vesicular stomatitis virus infected in african green monkey Vero 76 cells assessed as reduction in plaque number after 2 days by plaque reduction assay; assay type: functional, organism-based; details: 48 h
[13] = system: Vaccinia virus; experiment: Antiviral activity against Vaccinia Virus infected in african green monkey Vero 76 cells assessed as reduction in plaque number after 3 days by plaque reduction assay; assay type: functional, organism-based; details: Orthopoxvirus vaccinia, 72 h
[14] = system: Human alphaherpesvirus 1; experiment: Antiviral activity against HSV1 infected in african green monkey Vero 76 cells assessed as reduction in plaque number after 3 days by plaque reduction assay; assay type: functional, organism-based; details: Human alphaherpesvirus 1, Vero, 72 h
[15] = Selectivity index, ratio of CC50 for african green monkey Vero 76 cells to EC50 for Coxsackievirus B5; assay type: toxicity, cell-based; details: read-out: Ratio CC50/EC50
In short: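 Mock-infected Vero-76 cells were tested in parallel on the same 24-well plates as the plaque assays (seeding 4 × 10^5 cells/mL, D-MEM with FBS), with serial compound dilutions at 37 °C, 5% CO2. Viability was read after 48–96 h by crystal violet staining. CC50 by linear regression; selectivity index = Vero-76 CC50/EC50 for CVB-5 or RSV.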

SMILES | CC50 at 96 h [1] [µM] | EC50 [2] [µM] | CC50 [3] [µM] | EC50 [4] [µM] | CC50 [5] [µM] | EC50 [6] [µM] | EC50 [7] [µM] | CC50 [8] [µM] | EC50 [9] [µM] | EC50 [10] [µM] | EC50 [11] [µM] | EC50 [12] [µM] | EC50 [13] [µM] | EC50 [14] [µM] | selectivity ratio [15]
c1ccc(-c2nc3ccccc3n2[C@H]2CCCN3CCCC[C@H]23)cc1 | > 100 | > 100 | > 100 | > 100 | > 100 | > 100 | > 100 | ≥ 100 | 80 | > 100 | > 100 | 68 | > 100 | > 100 | > 1.25
Clc1ccc2nc(-c3ccccc3)n([C@@H]3CCCN4CCCC[C@H]34)c2c1 | > 100 | > 100 | > 100 | 40 | > 100 | > 100 | > 100 | ≥ 100 | 32 | > 100 | > 100 | > 100 | > 100 | > 100 | > 3.12
FC(F)(F)c1ccc2c(c1)nc(-c1ccc(Cl)cc1)n2C[C@@H]1CCCN2CCCC[C@H]12 | 24 | > 100 | 40 | > 100 | 75 | > 100 | > 100 | 24 | 14 | > 100 | > 100 | > 100 | > 100 | > 100 | 1.71
Oc1ccc(-c2nc3cc(C(F)(F)F)ccc3n2C[C@@H]2CCCN3CCCC[C@H]23)cc1 | 21 | > 100 | 48 | > 100 | 60 | > 100 | 32 | 78 | 26 | > 100 | > 100 | > 100 | > 100 | > 100 | 3
COc1ccc(-c2nc3cc(C(F)(F)F)ccc3n2C[C@H]2CCCN3CCCC[C@H]23)cc1 | 42 | > 100 | 57 | > 100 | 30 | > 100 | > 100 | > 100 | 54 | > 100 | > 100 | > 100 | > 100 | > 100 | > 1.85
CCN(CC)CCCn1c(Cc2ccc(Cl)c(Cl)c2)nc2cc(C(F)(F)F)ccc21 | 40 | > 100 | 26 | > 100 | > 100 | > 100 | > 100 | > 100 | 17 | 63 | > 100 | > 100 | > 100 | > 100 | > 5.88
Clc1ccc(Cc2nc3cc(Cl)c(Cl)cc3n2C[C@@H]2CCCN3CCCC[C@H]23)cc1 | 17 | > 100 | > 100 | > 100 | 30 | > 100 | > 100 | > 100 | 28 | > 100 | > 100 | > 100 | > 100 | > 100 | > 3.57
FC(F)(F)c1ccc2c(c1)nc(Cc1ccccc1)n2C[C@@H]1CCCN2CCCC[C@H]12 | > 100 | > 100 | > 100 | > 100 | 15 | > 100 | > 100 | > 100 | 10 | 60 | > 100 | > 100 | > 100 | > 100 | > 10
FC(F)(F)c1ccc2c(c1)nc(Cc1ccccc1)n2C[C@H]1CCCN2CCCC[C@H]12 | 100 | > 100 | 28 | > 100 | 25 | > 100 | > 100 | 93 | 75 | > 100 | > 100 | > 100 | > 100 | > 100 | 1.24
Nc1ccc(Cc2nc3ccccc3[nH]2)cc1 | > 100 | > 100 | > 100 | > 100 | > 100 | > 100 | > 100 | > 100 | 17 | 58 | > 100 | > 100 | > 100 | > 100 | > 5.88
FC(F)(F)c1ccc2[nH]c(Cc3ccc(Cl)cc3)nc2c1 | > 100 | > 100 | 16 | > 100 | 20 | > 100 | > 100 | 70 | 26 | > 100 | > 100 | > 100 | > 100 | > 100 | 2.69
COc1ccc(Cc2nc3cc(C(F)(F)F)ccc3[nH]2)cc1 | 69 | > 100 | 56 | > 100 | 60 | > 100 | > 100 | 92 | 20 | > 100 | > 100 | > 100 | > 100 | > 100 | 4.6
FC(F)(F)c1ccc2c(c1)nc(CC1=CCCC1)n2C[C@@H]1CCCN2CCCC[C@H]12 | 5 | > 100 | 50 | > 100 | 30 | > 100 | > 100 | > 100 | > 100 | > 100 | > 100 | > 100 | > 100 | 30 | –
CCOCc1nc2ccccc2[nH]1 | > 100 | > 100 | > 100 | > 100 | > 100 | > 100 | > 100 | > 100 | > 100 | > 100 | > 100 | > 100 | > 100 | > 100 | –
c1ccc(-n2c(C[C@@H]3CCCN4CCCC[C@H]34)nc3ccccc32)cc1 | 33 | > 100 | > 100 | 89 | 30 | > 100 | > 100 | > 100 | 49 | > 100 | > 100 | > 100 | > 100 | > 100 | > 2.04
CCc1nc2ccccc2[nH]1 | > 100 | > 100 | > 100 | > 100 | > 100 | > 100 | > 100 | > 100 | > 100 | > 100 | > 100 | > 100 | > 100 | > 100 | –
C[C@@]1(O)[C@H](O)[C@@H](CO)O[C@H]1n1cnc2c(=O)[nH]c(N)nc21 [2'-B-METHYL-GUANOSINE] | > 100 | – | > 100 | – | 90 | > 100 | 2.4 | > 100 | 20 | > 100 | > 100 | > 100 | > 100 | > 100 | > 5
